From PubChem BioAssay
A3G deaminase: APOBEC3G (human) deaminase inhibition; Q9HC16; recombinant A3G, ssDNA deamination FAM/TAMRA fluorescence; inhibition, % at 20 µM; 0.28% of 330,000 active; AID 493012;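 active = inhibition of at least 40% at 20 µM, with no more than 30% in the related APOBEC3A deaminase screen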
APOBEC3A inh: blocks human APOBEC3A ssDNA deamination | recombinant A3A, FAM/TAMRA ssDNA deamination fluorescence | inhibition, % at 20 µM | 0.41% of 330,000 active | AID 493011;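 active = at least 40% inhibition at 20 µM here, with at most 30% in a related deaminase screen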
PHOSPHO1 inh: blocks human PHOSPHO1 phosphatase activity; Q8TCT1; recombinant PHOSPHO1, absorbance phosphatase assay; inhibition, % at 13.3 µM; 1.1% of 290,000 active; AID 1565; in the data active = inhibition above about 60%
p-CIP stab down: lowers stability of the mouse p/CIP coactivator protein; F442A p/CIP-EGFP cells, EGFP fluorescence, 16 h; decrease of EGFP signal, % at 10 µM; 0.01% of 290,000 active; AID 1984;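 active = EGFP signal decrease of at least 30% at 10 µM or well 3 SD below plate mean, unless failing retest; inactive = the rest, including hits failing retest or dose response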
Tb MetRS inh: Trypanosoma brucei MetRS inhibition | purified T. brucei MetRS, ATP depletion, Kinase-Glo luminescence | inhibition, % at 11.9 µM | 0.4% of 360,000 active;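 active = inhibition above a per-plate cutoff of the control wells' mean inhibition plus 3 SD, cut at about 5.5% in these data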
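Material – parasite MetRS enzyme · Medium – HEPES-MgCl2-KCl buffer plus DTT, spermine, BSA, pyrophosphatase · Reagent – ATP, methionine and E. coli bulk tRNA substrates · Times – 15 min enzyme-compound preincubation, 2 h reaction, 10 min detection, 25 °C · Measured by – luminescence of leftover ATP · Evaluation – percent inhibition relative to median high and low control wells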
A3G conf: APOBEC3G (human) deaminase inhibition, confirmed; shares compounds with A3G deaminase; recombinant A3G ssDNA deaminase, UDG/FAM-TAMRA fluorescence; inhibition, % at 20 µM; 72% of 890 active;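 active = inhibition reaching a set limit in any replicate at 20 µM, the limit being 80% of the first screen's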
UDG ctr A3G: E. coli UDG inhibition in APOBEC3G counter-screen | shares compounds with A3G deaminase | UDG counterscreen, FAM/TAMRA oligo fluorescence | inhibition, % at 20 µM | 710 tested, under 10 active;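 active = compounds giving 40% or more inhibition at 20 µM in any one of the three replicates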;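 also: inhibitors lower the FAM signal released by uracil excision and alkaline cleavage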
Large screens that a line does not name were inactive (follow-up assays come after a bar, where shown). Shown are actives, neighbours in structure and some others; about 1.8% of the full set was active somewhere.

COc1cccc(/C=N/n2c(-c3cc(C)[nH]n3)n[nH]c2=S)c1	A3G deaminase 49 | A3G conf 83 | UDG ctr A3G inactive
COc1ccc(CN2CC(=O)N(c3cc(Cl)ccc3OC)C2=S)cc1OC	none
COc1ccc2nc(NC(=S)NC(=O)c3ccco3)sc2c1	none
S=c1[nH]nc(-c2ccccn2)n1/N=C/c1c(Cl)cccc1Cl	A3G deaminase 71 | A3G conf 93 | UDG ctr A3G inactive
CCOC(=O)c1[nH]cc(-c2ccccc2)c1N1CCOCC1	A3G deaminase 62, PHOSPHO1 inh 80 | A3G conf 41 | UDG ctr A3G inactive
COc1ccc(-n2nnc3c(SC(C(C)=O)C(=O)N(C)C)ncnc32)cc1 (stereo not given)	A3G deaminase 51 | A3G conf inactive | UDG ctr A3G inactive
COC(=O)C1CCN(S(=O)(=O)c2cc3c4c(c2)CCN4C(=O)CC3)CC1	none (no result: PHOSPHO1 inh, p-CIP stab down)
CC(=O)N/C(=C/c1ccccc1)C(=O)NC(Cc1ccccc1)C(=O)O (stereo not given)	A3G deaminase 43 | A3G conf inactive
Cn1c(CC(=O)NN)c(Sc2ccccc2)c2ccccc21	none
CCc1c(C)sc(NC(=O)Cn2nc(C)c([N+](=O)[O-])c2C)c1C(N)=O	A3G deaminase 52 | A3G conf 24 | UDG ctr A3G inactive
Cc1nn(C)c(C)c1S(=O)(=O)N1CCC(CO)(CC2CCCCO2)CC1 (stereo not given)	none
Cc1cc(=O)n2nc(-c3ccccc3)sc2c1C#N	A3G deaminase 55 | A3G conf 69 | UDG ctr A3G inactive
Cc1cc(/C=C2\Sc3ccccc3N2C)cc(C)[n+]1CC1CCCO1 (stereo not given)	none
COc1cccc(CNC(=O)CSCC(=O)Nc2cc(C)on2)c1	none (no result: PHOSPHO1 inh, p-CIP stab down)
CC(C)c1ccc(NC(=S)NNC(=O)C2CC2)cc1	none
O=C(CSc1nnc(CNC(=O)c2ccco2)o1)Nc1ccc(F)cc1F	none
O=C(N[C@@H](Cc1c[nH]c2ccccc12)C(=O)O)c1ccc(Cl)cc1	none
S=c1[nH]nc(-c2ccccc2)n1/N=C/c1ccc(Cl)cc1	none (no result: A3G deaminase, APOBEC3A inh)
CCCn1c(=O)c2ccccc2n2c(=S)[nH]nc12	A3G deaminase 53 | A3G conf 69 | UDG ctr A3G inactive
COCCn1nnnc1C(c1cccs1)N1CCN(c2cc(C)ccc2C)CC1 (stereo not given)	none
COc1cc(/C=N/n2c(-c3cc(C)[nH]n3)n[nH]c2=S)cc(OC)c1OC	A3G deaminase 47 | A3G conf 76 | UDG ctr A3G inactive
COCCCNC(=S)N(CCCO)Cc1cc2cc3c(cc2[nH]c1=O)OCO3	A3G deaminase 48 | A3G conf inactive | UDG ctr A3G inactive
COc1ccccc1NS(=O)(=O)c1cc(NC(=O)c2cccs2)ccc1N1CCCC1	A3G deaminase 40, PHOSPHO1 inh 64 | A3G conf 63 | UDG ctr A3G inactive
C(=N/N1CCN(c2ccccc2)CC1)/c1ccncc1	A3G deaminase 43 | A3G conf inactive | UDG ctr A3G inactive
NC(=S)Nc1ccc(C(F)(F)F)cc1Cl	none
CC(C)C(C(=O)Nc1nccs1)c1ccccc1 (stereo not given)	A3G deaminase 48 | A3G conf inactive
c1cc(SSc2ccncc2)ccn1	A3G deaminase 65 | A3G conf 71
CCOC(=O)c1cnc(-c2ccccc2)nc1N1CCOCC1	none
CCCCC(CC)C1OCC(C[N+]2(C)CCOCC2)O1 (stereo not given)	none
Cc1cc(=O)[nH]c(SCC(=O)Nc2ccccc2C)n1	none
O=[N+]([O-])c1ccc2c(c1)[nH]c(=S)n2-c1ccccc1	A3G deaminase 41 | A3G conf 54 | UDG ctr A3G inactive
CC(C)c1ccc(NNC(=O)C2CCC2)cc1	A3G deaminase 50 | A3G conf inactive
S=c1[nH]nc(-c2ccccn2)n1/N=C/c1cccc2ccccc12	A3G deaminase 66, PHOSPHO1 inh 78 | A3G conf 70 | UDG ctr A3G inactive
COCCn1nnnc1C(c1cccs1)N1CCN(c2nc3ccccc3s2)CC1 (stereo not given)	A3G deaminase 57 | A3G conf inactive
COc1cccc(CN(C(=O)c2ccco2)C2CCS(=O)(=O)C2)c1 (stereo not given)	none
